Consider five compounds from publication PMC9477609 (Journal of Molecular Liquids, 2022).

A short description of data set [1]: water solubility of neat and equilibrated powders. The data set is classed as physicochemical. The settings on record: for water solubility: neat and solvent-equilibrated dry powders.
For data set [2] the following is noted: cited from earlier work.
For data set [3], the system named is MDA-MB-231. The following applies: human breast cancer cell lines (MDA-MB-231) ref 5; cited from earlier work.
In data set [4] the test system is MCF-7. The following applies: read-out: cell proliferation inhibitor IC50; MCF-7 ref 5; cited from earlier work.
Data set [5] can be described thus: apparent thermodynamic analysis: dissolution Gibbs free energy. The data set is classed as physicochemical. The procedure, abridged: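 Excess solid was added to the pure solvent, vortexed and sonicated, then shaken for 24 h at 300 rpm at each temperature from 298.15 to 323.15 K. Samples were centrifuged for 20 min at 8000 rpm and 25 °C. Supernatant was diluted in MeOH/water 8:2 and read by absorbance at 330 nm against a 5–35 µg/mL calibration. Mole fraction solubility was the mean of triplicates. Dissolution thermodynamics came from Van't Hoff analysis.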

Data set [6] has as its system parasitic proliferation. The settings on record: cited from earlier work.
Data set [7] deals with hepatitis C virus. The settings on record: cited from earlier work.
In data set [8] the test system is snails. The settings on record: cited from earlier work.
For data set [9] the following is noted: in water, PBS (pH 7.4), SGF and SIF; no reference given; cited from earlier work.

Converted amounts (≈) assume the structure as drawn.

Broadly, the log P is the decadic logarithm of the partition coefficient of the neutral form, usually between octanol and water. For orientation: solubility means the concentration that dissolves in the medium under given conditions. Lower therefore signals a poorly soluble substance. As a reminder, the aqueous solubility is how much of the substance goes into solution per volume.

As to `O=C(Nc1ccc([N+](=O)[O-])cc1Cl)c1cc(Cl)ccc1O` [NCL-MeOH], the water solubility in data set [1] worked out at 16.261 ± 0.082 µg/mL (≈ 49.7 µM).

With `C[S+](C)[O-]` [dimethyl sulfoxide], the log partition coefficient (log P) in data set [2] was −1.35.

Regarding `O=C(Nc1ccc([N+](=O)[O-])cc1Cl)c1cc(Cl)ccc1O` [NCL-DMSO], the water solubility in data set [1] is reported as 18.082 ± 0.045 µg/mL (≈ 55.3 µM).

`CO` [methanol]: the “log P” value in data set [2] was −0.69.

For `O=C(Nc1ccc([N+](=O)[O-])cc1Cl)c1cc(Cl)ccc1O` [niclosamide, N-(2′-chloro-4′-nitrophenyl)-5-chlorosalicylamide], in data set [3], the “apoptosis inducer, concentration” value is recorded as 1–10 µM/L. Also, in data set [4], the IC50 was 1060 nM. Besides, the concentration in solution in [1] (water) (solubility) was 20.76 ± 0.099 µg/mL (≈ 63.5 µM). For the same compound, the “ΔdisG, dissolution Gibbs free energy” value in data set [5] (1-butanol, 298.15 K) is -0.48423 kcal/mol; in [5] (1-butanol, 303.15 K) it was -0.48341 kcal/mol; in data set [5] (1-butanol, 308.15 K), -0.48255 kcal/mol; in data set [5] (1-butanol, 313.15 K), -0.48176 kcal/mol; in data set [5] (1-butanol, 318.15 K), -0.48088 kcal/mol; in data set [5] (1-butanol, 323.15 K) it was -0.48009 kcal/mol. Moreover, the “ΔdisG, dissolution Gibbs free energy” value in data set [5] (2-propanol, 298.15 K) is -0.09434 kcal/mol; in data set [5] (2-propanol, 303.15 K) it was -0.09015 kcal/mol; in [5] (2-propanol, 308.15 K) it was -0.08597 kcal/mol; in [5] (2-propanol, 313.15 K), -0.08179 kcal/mol; in data set [5] (2-propanol, 318.15 K) it was -0.07763 kcal/mol; in [5] (2-propanol, 323.15 K) it was -0.07345 kcal/mol. Also, the “ΔdisG, dissolution Gibbs free energy” value in [5] (DMSO, 298.15 K) is 0.1837 kcal/mol; in [5] (DMSO, 303.15 K), 0.1905 kcal/mol; in [5] (DMSO, 308.15 K), 0.1973 kcal/mol; in [5] (DMSO, 313.15 K), 0.2041 kcal/mol; in [5] (DMSO, 318.15 K), 0.2109 kcal/mol; in data set [5] (DMSO, 323.15 K), 0.2177 kcal/mol. Further, the “ΔdisG, dissolution Gibbs free energy” value in data set [5] (Ethanol, 298.15 K) is 0.3086 kcal/mol; in data set [5] (Ethanol, 303.15 K) it was 0.31637 kcal/mol; in data set [5] (Ethanol, 308.15 K) it was 0.32414 kcal/mol; in data set [5] (Ethanol, 313.15 K) it was 0.33191 kcal/mol; in [5] (Ethanol, 318.15 K), 0.33967 kcal/mol; in [5] (Ethanol, 323.15 K) it was 0.34744 kcal/mol. Further, the “ΔdisG, dissolution Gibbs free energy” value in [5] (Methanol, 298.15 K) came out at 1.3769 kcal/mol; in [5] (Methanol, 303.15 K) it was 1.3941 kcal/mol; in [5] (Methanol, 308.15 K) it was 1.4113 kcal/mol; in data set [5] (Methanol, 313.15 K) it was 1.4285 kcal/mol; in data set [5] (Methanol, 318.15 K), 1.4457 kcal/mol; in data set [5] (Methanol, 323.15 K), 1.463 kcal/mol. The “ΔdisG, dissolution Gibbs free energy” value in data set [5] (PEG-200, 298.15 K) was -0.1837 kcal/mol; in data set [5] (PEG-200, 303.15 K), -0.1807 kcal/mol; in data set [5] (PEG-200, 308.15 K), -0.1777 kcal/mol; in data set [5] (PEG-200, 313.15 K), -0.1747 kcal/mol; in data set [5] (PEG-200, 318.15 K), -0.1717 kcal/mol; in data set [5] (PEG-200, 323.15 K), -0.1687 kcal/mol. The “ΔdisG, dissolution Gibbs free energy” value in data set [5] (PEG-400, 298.15 K) was -0.50012 kcal/mol; in [5] (PEG-400, 303.15 K), -0.50024 kcal/mol; in [5] (PEG-400, 308.15 K) it was -0.50038 kcal/mol; in [5] (PEG-400, 313.15 K), -0.50048 kcal/mol; in data set [5] (PEG-400, 318.15 K), -0.50067 kcal/mol; in [5] (PEG-400, 323.15 K) it was -0.50079 kcal/mol. Also, the “ΔdisG, dissolution Gibbs free energy” value in data set [5] (Water, 298.15 K) amounted to 0.1407 kcal/mol; in data set [5] (Water, 303.15 K), 0.1507 kcal/mol; in data set [5] (Water, 308.15 K), 0.1608 kcal/mol; in [5] (Water, 313.15 K) it was 0.1709 kcal/mol; in [5] (Water, 318.15 K) it was 0.181 kcal/mol; in data set [5] (Water, 323.15 K), 0.1911 kcal/mol. The “parasitic proliferation inhibitor MIC50” value in data set [6] is listed as 200–250 nM/L. The “hepatitis C virus replication inhibitor” value in data set [7] is recorded as 0.16 µM/L. Besides, the “lethal concentration in snails” value in [8] was 0.3 mg/L. Further, in data set [9], the aqueous solubility was 6 to 20 µg/mL.
